Each block holds one compound with its values, some of them ahead of it. Active and inactive are the calls of the source. The rule behind the calls is not given here.
What was measured:
[1] = Octanol-phosphate buffer partition coefficient, log P of the compound; assay type: physicochemical
In short: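 Octanol and phosphate buffer partition run at room temperature (29 °C). After separation, the phases are membrane-filtered and drug in the aqueous phase is measured by UV. PC = (Ct − Ca)/Ca, where Ct is total drug concentration and Ca is aqueous-phase concentration.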

[2] = system: Mus musculus; experiment: Anticonvulsant activity in mouse assessed as protection against maximal electroshock-induced seizures at 30 mg/kg, ip after 0.5 hrs; assay type: functional, organism-based; parameters: dose 30 mg/kg
In short: (§1)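 Mouse Test 1: i.p. dosing at 0.01 mL/g. Sets of one, three and one animals receive 30, 100 and 300 mg/kg respectively, each tested at 0.5 h and 4.0 h. Score is N/F, the number of animals protected over the number tested. Screening performed by NINDS following the ADD program protocol.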

[3] = system: Mus musculus; experiment: Anticonvulsant activity in mouse assessed as protection against maximal electroshock-induced seizures at 30 mg/kg, ip after 4 hrs; assay type: functional, organism-based; parameters: dose 30 mg/kg; in short: as §1
[4] = system: Mus musculus; experiment: Anticonvulsant activity in mouse assessed as protection against maximal electroshock-induced seizures at 100 mg/kg, ip after 0.5 hrs; assay type: functional, organism-based; parameters: dose 100 mg/kg; in short: as §1
[5] = system: Mus musculus; experiment: Anticonvulsant activity in mouse assessed as protection against maximal electroshock-induced seizures at 100 mg/kg, ip after 4 hrs; assay type: functional, organism-based; parameters: dose 100 mg/kg; in short: as §1
[6] = system: Mus musculus; experiment: Anticonvulsant activity in mouse assessed as protection against maximal electroshock-induced seizures at 300 mg/kg, ip after 0.5 hrs; assay type: functional, organism-based; parameters: dose 300 mg/kg; in short: as §1
[7] = system: Mus musculus; experiment: Anticonvulsant activity in mouse assessed as protection against maximal electroshock-induced seizures at 300 mg/kg, ip after 4 hrs; assay type: functional, organism-based; parameters: dose 300 mg/kg; in short: as §1
[8] = system: Mus musculus; experiment: Anticonvulsant activity in mouse assessed as protection against subcutaneous pentylenetetrazole-induced seizures at 30 mg/kg, ip after 0.5 hrs; assay type: functional, organism-based; parameters: dose 30 mg/kg
[9] = system: Mus musculus; experiment: Anticonvulsant activity in mouse assessed as protection against subcutaneous pentylenetetrazole-induced seizures at 30 mg/kg, ip after 4 hrs; assay type: functional, organism-based; parameters: dose 30 mg/kg
[10] = system: Mus musculus; experiment: Anticonvulsant activity in mouse assessed as protection against subcutaneous pentylenetetrazole-induced seizures at 100 mg/kg, ip after 0.5 hrs; assay type: functional, organism-based; parameters: dose 100 mg/kg
[11] = system: Mus musculus; experiment: Anticonvulsant activity in mouse assessed as protection against subcutaneous pentylenetetrazole-induced seizures at 100 mg/kg, ip after 4 hrs; assay type: functional, organism-based; parameters: dose 100 mg/kg
[12] = system: Mus musculus; experiment: Anticonvulsant activity in mouse assessed as protection against subcutaneous pentylenetetrazole-induced seizures at 300 mg/kg, ip after 0.5 hrs; assay type: functional, organism-based; parameters: dose 300 mg/kg
[13] = system: Mus musculus; experiment: Anticonvulsant activity in mouse assessed as protection against subcutaneous pentylenetetrazole-induced seizures at 300 mg/kg, ip after 4 hrs; assay type: functional, organism-based; parameters: dose 300 mg/kg
[14] = system: Mus musculus; experiment: Neurotoxicity in mouse assessed as minimum motor impairment at 30 mg/kg, ip after 0.5 hrs by rotarod test; assay type: toxicity, organism-based; parameters: dose 30 mg/kg, route intraperitoneal; conditions: in vivo
In short: (§2)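 Rotorod test for minimal motor impairment in mice given 30, 100 or 300 mg/kg i.p. at 0.01 mL/g, using sets of one, three and one animals, at 0.5 h and 4.0 h. Animals are observed at each dose and time. Score is N/F, the number showing toxicity over the number tested.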

[15] = system: Mus musculus; experiment: Neurotoxicity in mouse assessed as minimum motor impairment at 30 mg/kg, ip after 4 hrs by rotarod test; assay type: toxicity, organism-based; parameters: dose 30 mg/kg, route intraperitoneal; conditions: in vivo; in short: as §2
[16] = system: Mus musculus; experiment: Neurotoxicity in mouse assessed as minimum motor impairment at 100 mg/kg, ip after 0.5 hrs by rotarod test; assay type: toxicity, organism-based; parameters: dose 100 mg/kg, route intraperitoneal; conditions: in vivo; in short: as §2
[17] = system: Mus musculus; experiment: Neurotoxicity in mouse assessed as minimum motor impairment at 100 mg/kg, ip after 4 hrs by rotarod test; assay type: toxicity, organism-based; parameters: dose 100 mg/kg, route intraperitoneal; conditions: in vivo; in short: as §2
[18] = system: Mus musculus; experiment: Neurotoxicity in mouse assessed as minimum motor impairment at 300 mg/kg, ip after 0.5 hrs by rotarod test; assay type: toxicity, organism-based; parameters: dose 300 mg/kg, route intraperitoneal; conditions: in vivo; in short: as §2
[19] = system: Mus musculus; experiment: Neurotoxicity in mouse assessed as minimum motor impairment at 300 mg/kg, ip after 4 hrs by rotarod test; assay type: toxicity, organism-based; parameters: dose 300 mg/kg, route intraperitoneal; conditions: in vivo; in short: as §2

logP [1]: 3.98
Structure (SMILES): O=C(NC(=S)Nc1ccccc1Cl)Nc1ccc2c(c1)C(=O)C(=O)N2Cc1ccccc1Cl
Activity [2]: inactive | Activity [3]: inactive | Activity [4]: inactive | Activity [5]: inactive | Activity [6]: inactive | Activity [7]: inactive | Activity [8]: inactive | Activity [9]: inactive | Activity [10]: inactive | Activity [11]: inactive | Activity [12]: inactive | Activity [13]: inactive | Activity [14]: Non-toxic | Activity [15]: Non-toxic | Activity [16]: Non-toxic | Activity [17]: Non-toxic | Activity [18]: Non-toxic | Activity [19]: Non-toxic

logP [1]: 3.01
Structure (SMILES): O=C(NC(=S)Nc1ccccc1Cl)Nc1ccc2c(c1)C(=O)C(=O)N2Cc1ccccc1
Activity [2]: inactive | Activity [3]: inactive | Activity [4]: inactive | Activity [5]: inactive | Activity [6]: inactive | Activity [7]: inactive | Activity [8]: inactive | Activity [9]: inactive | Activity [10]: inactive | Activity [11]: inactive | Activity [12]: inactive | Activity [13]: inactive | Activity [14]: Non-toxic | Activity [15]: Non-toxic | Activity [16]: Non-toxic | Activity [17]: Non-toxic | Activity [18]: Non-toxic | Activity [19]: Non-toxic

logP [1]: 2.96
Structure (SMILES): Cc1ccc(NC(=S)NC(=O)Nc2ccc3c(c2)C(=O)C(=O)N3Cc2ccccc2)cc1
Activity [2]: inactive | Activity [3]: inactive | Activity [4]: inactive | Activity [5]: inactive | Activity [6]: inactive | Activity [7]: inactive | Activity [8]: inactive | Activity [9]: inactive | Activity [10]: inactive | Activity [11]: inactive | Activity [12]: inactive | Activity [13]: inactive | Activity [14]: Non-toxic | Activity [15]: Non-toxic | Activity [16]: Non-toxic | Activity [17]: Non-toxic | Activity [18]: Non-toxic | Activity [19]: Non-toxic

logP [1]: 3.19
Structure (SMILES): COc1cccc(NC(=S)NC(=O)Nc2ccc3c(c2)C(=O)C(=O)N3Cc2ccccc2Cl)c1
Activity [2]: inactive | Activity [3]: inactive | Activity [4]: inactive | Activity [5]: inactive | Activity [6]: inactive | Activity [7]: inactive | Activity [8]: inactive | Activity [9]: inactive | Activity [10]: inactive | Activity [11]: inactive | Activity [12]: inactive | Activity [13]: inactive | Activity [14]: Non-toxic | Activity [15]: Non-toxic | Activity [16]: Non-toxic | Activity [17]: Non-toxic | Activity [18]: Non-toxic | Activity [19]: Non-toxic

logP [1]: 3.7
Structure (SMILES): Cc1ccccc1NC(=S)NC(=O)Nc1ccc2c(c1)C(=O)C(=O)N2Cc1ccccc1Cl
Activity [2]: inactive | Activity [3]: inactive | Activity [4]: inactive | Activity [5]: inactive | Activity [6]: inactive | Activity [7]: Active | Activity [8]: inactive | Activity [9]: inactive | Activity [10]: inactive | Activity [11]: inactive | Activity [12]: inactive | Activity [13]: Active | Activity [14]: Non-toxic | Activity [15]: Non-toxic | Activity [16]: Non-toxic | Activity [17]: Non-toxic | Activity [18]: Non-toxic | Activity [19]: Non-toxic

logP [1]: 2.92
Structure (SMILES): Cc1cccc(NC(=S)NC(=O)Nc2ccc3c(c2)C(=O)C(=O)N3Cc2ccccc2)c1
Activity [2]: inactive | Activity [3]: inactive | Activity [4]: inactive | Activity [5]: inactive | Activity [6]: inactive | Activity [7]: inactive | Activity [8]: inactive | Activity [9]: inactive | Activity [10]: inactive | Activity [11]: inactive | Activity [12]: inactive | Activity [13]: inactive | Activity [14]: Non-toxic | Activity [15]: Non-toxic | Activity [16]: Non-toxic | Activity [17]: Non-toxic | Activity [18]: Non-toxic | Activity [19]: Non-toxic

logP [1]: 3.73
Structure (SMILES): Cc1ccc(NC(=S)NC(=O)Nc2ccc3c(c2)C(=O)C(=O)N3Cc2ccccc2Cl)cc1
Activity [2]: inactive | Activity [3]: inactive | Activity [4]: inactive | Activity [5]: inactive | Activity [6]: inactive | Activity [7]: inactive | Activity [8]: inactive | Activity [9]: inactive | Activity [10]: inactive | Activity [11]: inactive | Activity [12]: inactive | Activity [13]: inactive | Activity [14]: Non-toxic | Activity [15]: Non-toxic | Activity [16]: Non-toxic | Activity [17]: Non-toxic | Activity [18]: Non-toxic | Activity [19]: Non-toxic

logP [1]: 2.38
Structure (SMILES): COc1ccccc1NC(=S)NC(=O)Nc1ccc2c(c1)C(=O)C(=O)N2Cc1ccccc1
Activity [2]: inactive | Activity [3]: inactive | Activity [4]: inactive | Activity [5]: inactive | Activity [6]: Active | Activity [7]: Active | Activity [8]: inactive | Activity [9]: inactive | Activity [10]: inactive | Activity [11]: inactive | Activity [12]: inactive | Activity [13]: inactive | Activity [14]: Non-toxic | Activity [15]: Non-toxic | Activity [16]: Non-toxic | Activity [17]: Non-toxic | Activity [18]: Non-toxic | Activity [19]: Non-toxic

logP [1]: 2.98
Structure (SMILES): Cc1ccccc1NC(=S)NC(=O)Nc1ccc2c(c1)C(=O)C(=O)N2Cc1ccccc1
Activity [2]: inactive | Activity [3]: inactive | Activity [4]: inactive | Activity [5]: inactive | Activity [6]: inactive | Activity [7]: inactive | Activity [8]: inactive | Activity [9]: inactive | Activity [10]: inactive | Activity [11]: inactive | Activity [12]: inactive | Activity [13]: inactive | Activity [14]: Non-toxic | Activity [15]: Non-toxic | Activity [16]: Non-toxic | Activity [17]: Non-toxic | Activity [18]: Non-toxic | Activity [19]: Non-toxic

logP [1]: 2.48
Structure (SMILES): O=C(NC(=S)Nc1ccccc1)Nc1ccc2c(c1)C(=O)C(=O)N2Cc1ccccc1
Activity [2]: inactive | Activity [3]: inactive | Activity [4]: inactive | Activity [5]: inactive | Activity [6]: inactive | Activity [7]: inactive | Activity [8]: inactive | Activity [9]: inactive | Activity [10]: inactive | Activity [11]: inactive | Activity [12]: inactive | Activity [13]: inactive | Activity [14]: Non-toxic | Activity [15]: Non-toxic | Activity [16]: Non-toxic | Activity [17]: Non-toxic | Activity [18]: Non-toxic | Activity [19]: Non-toxic

logP [1]: 3.24
Structure (SMILES): COc1ccc(NC(=S)NC(=O)Nc2ccc3c(c2)C(=O)C(=O)N3Cc2ccccc2Cl)cc1
Activity [2]: inactive | Activity [3]: inactive | Activity [4]: inactive | Activity [5]: inactive | Activity [6]: inactive | Activity [7]: inactive | Activity [8]: inactive | Activity [9]: inactive | Activity [10]: inactive | Activity [11]: inactive | Activity [12]: inactive | Activity [13]: inactive | Activity [14]: Non-toxic | Activity [15]: Non-toxic | Activity [16]: Non-toxic | Activity [17]: Non-toxic | Activity [18]: Non-toxic | Activity [19]: Non-toxic

— ChEMBL document CHEMBL1781919, “Synthesis and anticonvulsant properties of 1-(amino-N-arylmethanethio)-3-(1-substituted benzyl-2, 3-dioxoindolin-5-yl) urea derivatives” (Eur J Med Chem, 2011)
